Measured values: ChEMBL document CHEMBL3822382 (Eur J Med Chem, 2016)
The source made the active and inactive calls. No cut-off for these calls is given here.

Experiments:
[1] = Cell cycle arrest in human HCT116 cells expressing wild type p53 assessed as apoptotic index ratio at 100 nM after 24 hrs by propidium iodide staining-based flow cytometry relative to control; type: functional; details: HCT-116
[2] = Cytotoxicity against human EAhy926 cells assessed as cell viability at 250 nM after 16 hrs by MTT assay relative to control; type: cell-based, EA.hy 926; details: read-out: Activity
Procedure, shortened: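 Ea.hy926 cells (100,000/well) placed on Matrigel-coated coverslips and left 12 h to form networks, then given 250 nM for 16 h. Viability measured by 2 h incubation with 0.5 mg/mL MTT and formazan absorbance, calculated relative to DMSO controls.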

HT-29 [3] = test: Growth inhibition of combretastatin A-4 resistant human HT-29 cells after 24 hrs by MTT assay; type: functional, cell-based; details: HT-29, 24 h
Procedure, shortened: (§1)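 Cells seeded at 5000/well (Ea.hy926 10,000/well) and exposed for 24 h to dilution series of 100 µM–5 pM, with DMSO as solvent control. MTT (0.5 mg/mL final) for 2 h. Formazan dissolved in SDS/acetic acid/DMSO and read at 570 nm against a 630 nm background. Viability taken relative to DMSO controls; IC50 from dose–response curves, mean of four independent experiments.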

[4] = Growth inhibition of human EAhy926 cells after 24 hrs by MTT assay; type: cell-based; details: EA.hy 926, 24 h; procedure, shortened: as §1
[5] = Cell cycle arrest in human HCT116 cells expressing wild type p53 assessed as apoptotic index ratio at 50 nM after 24 hrs by propidium iodide staining-based flow cytometry relative to control; type: functional; details: HCT-116
[6] = Growth inhibition of human 518A2 cells after 72 hrs by MTT assay; type: functional, cell-based; details: 518A2, 72 h
Procedure, shortened: (§2)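 5000 cells/well exposed for 72 h to dilution series of 100 µM–5 pM, with DMSO as solvent control. MTT 0.5 mg/mL final for 2 h, absorbance at 570/630 nm. Percentage viable cells taken versus DMSO controls; IC50 from dose–response curves, mean of four independent experiments.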

[7] = Cell cycle arrest in human MCF7/Topo cells assessed as accumulation at subG1 phase at 100 nM after 24 hrs by propidium iodide staining-based flow cytometry (reference value: 4.6%); type: functional
[8] = Growth inhibition of chicken cardiomyocytes after 48 hrs by MTT assay; details: Gallus gallus, Cardiomyocyte
Procedure, shortened: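 Chicken heart fibroblasts explanted from 10-day-old embryos, seeded at 10,000/well; cardiomyocytes seeded at 20,000/well. Dilution series given for 48 h, DMSO as control. MTT 0.5 mg/mL for 2 h, absorbance at 570/630 nm. Viability versus DMSO controls; IC50 from dose–response curves, mean of three independent experiments.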

[9] = Cell cycle arrest in human HCT116 cells expressing wild type p53 assessed as accumulation at S phase at 100 nM after 24 hrs by propidium iodide staining-based flow cytometry (reference value: 15.3%); type: functional; details: HCT-116
[10] = Growth inhibition of human MCF7/Topo cells after 24 hrs by MTT assay; type: functional, cell-based; procedure, shortened: as §1
[11] = Growth inhibition of human KB-V1/Vbl cells after 24 hrs by MTT assay; type: functional; procedure, shortened: as §1
[12] = Cell cycle arrest in human MCF7/Topo cells assessed as accumulation at G1 phase at 100 nM after 24 hrs by propidium iodide staining-based flow cytometry (reference value: 47.8%); type: functional
[13] = Cytotoxicity against fertilized white leghorn chicken embryos in CAM model assessed as lethality at 5 nmol after 24 hrs relative to control; type: organism-based, Gallus gallus; details: in vivo
Procedure, shortened: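 Day-5 fertilized eggs (37 °C, 50-60% humidity) windowed, with 6 mm silicon rings placed on CAM vessels and incubated a further 24 h. Compound diluted to 500 µM in PBS and pipetted inside the ring (10 µL = 5 nmol); DMSO control. Vessel changes documented by stereomicroscopy at 0, 12 and 24 h.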

[14] = Cell cycle arrest in human MCF7/Topo cells assessed as accumulation at S phase at 100 nM after 24 hrs by propidium iodide staining-based flow cytometry (reference value: 16%); type: functional
[15] = Cell cycle arrest in human HCT116 cells expressing wild type p53 assessed as accumulation at G1 phase at 50 nM after 24 hrs by propidium iodide staining-based flow cytometry (reference value: 56.7%); type: functional; details: HCT-116
[16] = Growth inhibition of human 518A2 cells after 24 hrs by MTT assay; type: functional, cell-based; details: 518A2, 24 h; procedure, shortened: as §1
[17] = Cell cycle arrest in human MCF7/Topo cells assessed as apoptotic index ratio at 100 nM after 24 hrs by propidium iodide staining-based flow cytometry relative to control; type: functional
EA.hy 926 [18] = test: Antivascular activity in human EAhy926 cells assessed as induction of retraction of cells to nodes at 250 nM after 16 hrs by light microscopic analysis; type: functional, cell-based
Procedure, shortened: (§3)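 Ea.hy926 cells (100,000/well) were seeded on Matrigel-coated coverslips and allowed 12 h to form vessel-like networks. Test agent (CA-4 100 nM; indoles 250 nM) or DMSO was then added for 16 h, and networks were documented by light microscopy. Viability was checked by 2 h MTT (0.5 mg/mL) relative to DMSO controls.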

EA.hy 926 [19] = test: Antivascular activity in human EAhy926 cells assessed as change in cell morphology from stretched to rounded form at 250 nM after 16 hrs by light microscopic analysis; type: functional, cell-based; procedure, shortened: as §3
[20] = Cell cycle arrest in human HCT116 cells expressing wild type p53 assessed as accumulation at G2/M phase at 50 nM after 24 hrs by propidium iodide staining-based flow cytometry (reference value: 21%); type: functional; details: HCT-116
[21] = Cell cycle arrest in human HCT116 cells expressing wild type p53 assessed as accumulation at G2/M phase at 100 nM after 24 hrs by propidium iodide staining-based flow cytometry (reference value: 21%); type: functional; details: HCT-116
HT-29 [22] = test: Growth inhibition of combretastatin A-4 resistant human HT-29 cells after 72 hrs by MTT assay; type: functional, cell-based; details: HT-29, 72 h; procedure, shortened: as §2
[23] = Growth inhibition of human HCT116 cells expressing wild type p53 after 72 hrs by MTT assay; type: functional, cell-based; details: HCT-116, 72 h
Procedure, shortened: (§4)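 HCT-116 cells, p53 wild-type or p53-/-, seeded at 5000/well and treated 72 h with dilution series (100 µM–5 pM) or DMSO. MTT 0.5 mg/mL for 2 h, absorbance at 570/630 nm. Viability relative to DMSO controls; IC50 from dose–response curves, mean of three independent experiments ± S.D.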

[24] = Cell cycle arrest in human HCT116 cells expressing wild type p53 assessed as accumulation at G1 phase at 100 nM after 24 hrs by propidium iodide staining-based flow cytometry (reference value: 56.7%); type: functional; details: HCT-116
EA.hy 926 [25] = test: Antivascular activity in human EAhy926 cells assessed as disruption of preformed blood vessel lke network at 250 nM after 16 hrs by matrigel based tube formation assay; type: functional, cell-based; procedure, shortened: as §3
[26] = Cell cycle arrest in human HCT116 cells expressing wild type p53 assessed as G2/M index ratio at 100 nM after 24 hrs by propidium iodide staining-based flow cytometry relative to control; type: functional; details: HCT-116
[27] = Growth inhibition of p53 null human HCT116 cells after 72 hrs by MTT assay; type: functional, cell-based; details: HCT-116, 72 h; procedure, shortened: as §4
Sus scrofa = species: Sus scrofa; test: Inhibition of porcine brain alpha/beta tubulin polymerization at 5 uM measured every 20 sec by microplate reader analysis

Row | Structure (SMILES) | Ratio [1] | viability at 16 h, 0.25 µM [2] [%] | IC50 (HT-29 [3]) [nM] | IC50 [4] [nM] | Ratio [5] | IC50 [6] [nM] | Activity [7] [%] | IC50 [8] [nM] | Activity [9] [%] | IC50 [10] [nM] | IC50 [11] [nM] | Activity [12] [%] | mortality at 24 h [13] [%] | Activity [14] [%] | Activity [15] [%] | IC50 [16] [nM] | Ratio [17] | Activity (EA.hy 926 [18]) | Activity (EA.hy 926 [19]) | Activity [20] [%] | other results
1 | COc1cc(-c2ncn(C)c2-c2ccc3c(c2)c(Cl)cn3C)cc(OC)c1OC | 26.1 | > 90 | 26.2 | 24.6 | 24.4 | 18.2 | 30.7 | 1870 | 7.8 | 20.2 | 26 | 16.5 | 80 | 9.9 | 43.6 | 65.4 | 27.2 | Active | Active | 14.6 | Activity [21]: 50.5%; IC50 (HT-29 [22]): 15.6 nM; IC50 [23]: 9.5 nM; Activity [24]: 9.3%; Activity (EA.hy 926 [25]): Active; Ratio [26]: 14.8; IC50 [27]: 26.2 nM; inhibition (Sus scrofa): Active
2 | COc1cc(-c2ncn(C)c2-c2ccc3c(c2)c(Cl)cn3C)cc(Br)c1OC.Cl | 19.7 | > 90 | 31.3 | 29.9 | 10.2 | 28.2 | 24.6 | 3970 | 5.4 | 18.8 | 25.4 | 14.4 | 33 | 8.6 | 53.9 | 51.9 | 21.1 | Active | Active | 17.2 | Activity [21]: 59.7%; IC50 (HT-29 [22]): 23.4 nM; IC50 [23]: 27.4 nM; Activity [24]: 9%; Activity (EA.hy 926 [25]): Active; Ratio [26]: 17.9; IC50 [27]: 21.3 nM; inhibition (Sus scrofa): inactive
